Results pooled from the literature.
Compare with care: the assays were run in different laboratories.
Target: Adenosine receptor A2a (ADORA2A, Homo sapiens, UniProt P29274)

Nc1nc(I)nc2c1ncn2[C@H]1[C@H](O)[C@H](O)[C@]2(CCl)C[C@H]12  Ki (ligand displacement; radioligand): 5350 nM
CCCCN1CCCn2c1nc1c2c(=O)n(CCC)c(=O)n1CCC  Ki (ligand displacement; radioligand; cell membranes): 1390 nM
c1coc(-c2nc3cc(CCN4CCOCC4)ccc3o2)c1  Ki (ligand displacement; radioligand; cell membranes): 11000 nM
Nc1nc(-c2ccccc2Cl)nn1C(=O)CCc1ccccc1  Ki (ligand displacement; radioligand; cell membranes): 630 nM
CNC(=O)[C@@]12C[C@@H]1[C@@H](n1cnc3c(NCc4cn(-c5ccc(C(=O)NCCCF)cc5)nn4)nc(Cl)nc31)[C@H](O)[C@@H]2O  Ki (ligand displacement; radioligand; cell membranes): 1840 nM
CCNC(=O)[C@H]1O[C@@H](n2cnc3c(N)nc(NN=C[C@H]4CCC=CO4)nc32)[C@H](O)[C@@H]1O  Ki (ligand displacement; radioligand): 3.76 nM
Cc1cccc(-c2nc(N)n(C(=O)CCc3ccccc3)n2)c1  Ki (ligand displacement; radioligand; cell membranes): 250 nM
Oc1cccc(Nc2nc(-c3ccc(F)cc3F)cs2)c1  Ki (cell-free assay): 5100 nM
c1coc(-c2nc3cc(NCCN4CCCCC4)ccc3o2)c1  Ki (ligand displacement; radioligand; cell membranes): 11000 nM
CSC[C@@]12C[C@@H]1[C@@H](n1cnc3c(N)nc(I)nc31)[C@H](O)[C@@H]2O  Ki (ligand displacement; radioligand): 3120 nM
CCCCCCN1CCCn2c1nc1c2c(=O)n(C)c(=O)n1C  Ki (ligand displacement; radioligand; cell membranes): 2070 nM
CNC(=O)[C@@]12C[C@@H]1[C@@H](n1cnc3c(NCc4cccc(C#CCCCc5cn(-c6ccc(F)c(N)c6)nn5)c4)nc(Cl)nc31)[C@H](O)[C@@H]2O  Ki (ligand displacement; radioligand; cell membranes): 2730 nM
